Data reported in PMC7557999 (ACS Omega, 2020).

Experiments:
[1] = tested on: MCF7 cells; assay: MTT assay, MCF7 cell proliferation; assay type: cell-based; conditions: Homo sapiens, MCF7, 24 h, read-out: IC50, MCF7 cell proliferation
How it was run: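 MCF7 cells were grown in DMEM or RPMI-1640 with 10% FBS at 37 °C and 5% CO2, then seeded in 96-well plates. Test compound was added at various amounts, with DMSO as vehicle, for 24 h. MTT (5 mg/mL stock) was added for 4 h, then SDS-HCl overnight. A570 was read and IC50 calculated by the plate reader. Values are mean ± SD of triplicate assays.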

[2] = biological target: T1, PTP1B (Homo sapiens, UniProt P18031); assay: PTP activity assay; assay type: biochemical; conditions: for inhibition type (Lineweaver–Burk plot), PTP1B: Lineweaver–Burk plot analysis
T1 sequence (P18031 3-277 limits assumed): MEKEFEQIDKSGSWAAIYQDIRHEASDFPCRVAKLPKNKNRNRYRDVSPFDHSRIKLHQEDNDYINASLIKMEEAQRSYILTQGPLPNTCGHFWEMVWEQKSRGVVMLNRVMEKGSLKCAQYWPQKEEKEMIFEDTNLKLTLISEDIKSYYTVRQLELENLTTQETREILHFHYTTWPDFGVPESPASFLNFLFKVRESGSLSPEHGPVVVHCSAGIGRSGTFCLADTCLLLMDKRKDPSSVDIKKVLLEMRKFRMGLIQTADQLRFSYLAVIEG
How it was run: (§1)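 Human catalytic domains were His-tagged, expressed in E. coli BL21(DE3) with 0.4 mM IPTG overnight at 20 °C, and purified under native conditions. The pNPP hydrolysis buffer was 10 mM NaAc-HAc, 1 mM EDTA, 1 mM DTT, pH 5.5, with 0.1 vol % test compound or DMSO at 37 °C. A405 was read every 20 s for 30 min.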

[3] = biological target: T2, SHP2 (Homo sapiens, UniProt Q06124); assay: PTP activity assay; assay type: biochemical; conditions: for inhibition type (Lineweaver–Burk plot), SHP2: Lineweaver–Burk plot analysis
T2 sequence (Q06124 247-517 limits assumed): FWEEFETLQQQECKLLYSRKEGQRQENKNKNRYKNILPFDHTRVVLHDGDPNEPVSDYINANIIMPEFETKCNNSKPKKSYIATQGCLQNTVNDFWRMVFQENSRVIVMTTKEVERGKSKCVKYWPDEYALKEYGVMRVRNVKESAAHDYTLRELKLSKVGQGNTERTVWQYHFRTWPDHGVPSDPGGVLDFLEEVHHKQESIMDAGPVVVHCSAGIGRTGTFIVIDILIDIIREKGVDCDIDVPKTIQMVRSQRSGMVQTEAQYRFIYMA
How it was run: as §1

[4] = biological target: T3, SHP1 (Homo sapiens, UniProt P29350); assay: PTP activity assay; assay type: biochemical; conditions: for inhibition type (Lineweaver–Burk plot), SHP1: Lineweaver–Burk plot analysis
T3 sequence (P29350 244-515 limits assumed): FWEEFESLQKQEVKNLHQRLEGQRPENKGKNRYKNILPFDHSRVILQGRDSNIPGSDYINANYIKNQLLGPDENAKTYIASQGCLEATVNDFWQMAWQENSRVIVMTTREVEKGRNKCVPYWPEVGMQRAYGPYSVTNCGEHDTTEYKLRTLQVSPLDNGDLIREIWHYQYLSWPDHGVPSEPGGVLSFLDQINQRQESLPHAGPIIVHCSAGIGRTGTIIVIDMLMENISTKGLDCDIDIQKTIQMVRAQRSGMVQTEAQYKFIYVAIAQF
How it was run: as §1

[5] = biological target: T4, STEP (Homo sapiens, UniProt P54829); assay: PTP activity assay; assay type: biochemical
T4 sequence (P54829 300-555 limits assumed): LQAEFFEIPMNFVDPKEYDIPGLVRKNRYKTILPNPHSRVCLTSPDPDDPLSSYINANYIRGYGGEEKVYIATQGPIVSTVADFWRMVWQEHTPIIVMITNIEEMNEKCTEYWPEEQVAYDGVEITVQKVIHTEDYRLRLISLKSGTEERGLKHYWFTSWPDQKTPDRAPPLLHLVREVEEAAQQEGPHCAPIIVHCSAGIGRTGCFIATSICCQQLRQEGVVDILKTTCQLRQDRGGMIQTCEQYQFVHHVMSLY
How it was run: as §1

[6] = biological target: T5, LYP (Homo sapiens, UniProt Q9Y2R2); assay: PTP activity assay; assay type: biochemical
T5 sequence (Q9Y2R2 24-289 limits assumed): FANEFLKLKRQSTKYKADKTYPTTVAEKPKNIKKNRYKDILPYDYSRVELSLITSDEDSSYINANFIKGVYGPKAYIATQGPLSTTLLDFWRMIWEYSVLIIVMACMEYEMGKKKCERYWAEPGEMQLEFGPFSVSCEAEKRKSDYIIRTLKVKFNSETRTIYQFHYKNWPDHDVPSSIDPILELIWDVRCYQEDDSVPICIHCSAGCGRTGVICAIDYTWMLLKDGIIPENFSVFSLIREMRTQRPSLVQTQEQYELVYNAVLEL
How it was run: as §1

[7] = tested on: MCF7 cells; assay: Colony formation assay; assay type: cell-based, Human; conditions: 0.15, 0.45 and 0.75 μM, 6 days
[8] = tested on: p-ERK; assay: Western blotting of ERK phosphorylation in MCF7 cells; assay type: cell-based, Human; conditions: MCF7 cells, 1.5, 7.5 and 15 μM, 24 h
How it was run: (§2)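 MCF7 cells were treated for 24 h with 0, 1.5, 7.5 or 15 μM test compound. Lysates were immunoblotted with antibodies to c-JUN, p-ERK and total ERK, with GAPDH as internal control.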

[9] = tested on: c-JUN; assay: Western blotting of c-JUN in MCF7 cells; assay type: cell-based, Human; conditions: MCF7 cells, 1.5, 7.5 and 15 μM, 24 h
How it was run: as §2

[10] = tested on: MCF7 cells; assay: RNA sequencing assay of treated MCF7 cells; assay type: cell-based, Human; conditions: vs control, three repeats
How it was run: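 MCF7 cells were treated with test compound alongside a control group, three repeats per group. Libraries were prepared with NEBNext Ultra and sequenced on an Illumina HiSeq. Differential expression used DESeq/Cuffdiff with cutoffs of log2 fold change >1 or […], Q value <0.05 and FPKM >1.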

O=c1[nH]cc(F)c(=O)[nH]1 [5-fluorouracil, reference compound]
IC50 [1]: 25.1 ± 8.8 µM

CC(=O)OC[C@]12Oc3c(-c4ccc(O)c5c4O[C@@]4(COC(C)=O)C(=C(O)C[C@@H](C)[C@H]4OC(C)=O)C5=O)ccc(O)c3C(=O)C1=C(O)C[C@@H](C)[C@H]2OC(C)=O [PXA, Phomoxanthone A]
IC50 [2]: 13 ± 1.13 µM
inhibition type (Lineweaver–Burk plot), PTP1B [2]: noncompetitive inhibitors
IC50 [3]: 20.5 ± 4.45 µM
inhibition type (Lineweaver–Burk plot), SHP2 [3]: noncompetitive inhibitors
IC50 [4]: 36.5 ± 2.02 µM
inhibition type (Lineweaver–Burk plot), SHP1 [4]: competitive inhibitors
IC50 [5]: > 150 µM
IC50 [6]: > 150 µM
IC50 [1]: 16.4 ± 1.96 µM
colony formation of MCF7 cells [7]: significantly reduced the colony formation
ERK phosphorylation (western blot) [8]: increased ERK phosphorylation
JUN protein expression (western blot) [9]: upregulated the JUN protein expression
CXCL2 log 2 fold change [10]: 3.24
CXCL3 log 2 fold change [10]: 1.65
CXCL8 log 2 fold change [10]: 5.45
CXCL10 log 2 fold change [10]: 6.84
DDIT3 log 2 fold change [10]: 2.87
GADD45A log 2 fold change [10]: 1.41
IFI16 log 2 fold change [10]: 1.18
IFI27 log 2 fold change [10]: 4.22
IL1A log 2 fold change [10]: 4.78
IL1B log 2 fold change [10]: 3.30
IL6 log 2 fold change [10]: 4.00
IL18 log 2 fold change [10]: 1.78
IL24 log 2 fold change [10]: 6.37
IL32 log 2 fold change [10]: 1.57
IL33 log 2 fold change [10]: 4.45
IRF1 log 2 fold change [10]: 1.50
IRF7 log 2 fold change [10]: 2.76
JUN log 2 fold change [10]: 3.32
NFKB2 log 2 fold change [10]: 1.62
RELB log 2 fold change [10]: 2.43
XAF1 log 2 fold change [10]: 4.83

CC(=O)OC[C@]12Oc3ccc(-c4ccc(O)c5c4O[C@@]4(COC(C)=O)C(=C(O)C[C@@H](C)[C@H]4OC(C)=O)C5=O)c(O)c3C(=O)C1=C(O)C[C@@H](C)[C@H]2OC(C)=O [PXB, Phomoxanthone B]
IC50 [2]: 14.3 ± 2.2 µM
inhibition type (Lineweaver–Burk plot), PTP1B [2]: noncompetitive inhibitors
IC50 [3]: 11.9 ± 3.02 µM
inhibition type (Lineweaver–Burk plot), SHP2 [3]: noncompetitive inhibitors
IC50 [4]: 32.1 ± 3.74 µM
inhibition type (Lineweaver–Burk plot), SHP1 [4]: competitive inhibitors
IC50 [5]: > 150 µM
IC50 [6]: > 150 µM
IC50 [1]: 16.2 ± 2.59 µM
colony formation of MCF7 cells [7]: significantly reduced the colony formation
ERK phosphorylation (western blot) [8]: increased ERK phosphorylation
JUN protein expression (western blot) [9]: upregulated the JUN protein expression
CXCL2 log 2 fold change [10]: 3.19
CXCL3 log 2 fold change [10]: 1.58
CXCL8 log 2 fold change [10]: 5.22
CXCL10 log 2 fold change [10]: 5.96
DDIT3 log 2 fold change [10]: 2.92
GADD45A log 2 fold change [10]: 1.39
IFI16 log 2 fold change [10]: 1.15
IFI27 log 2 fold change [10]: 4.02
IL1A log 2 fold change [10]: 4.87
IL1B log 2 fold change [10]: 3.23
IL6 log 2 fold change [10]: 3.98
IL18 log 2 fold change [10]: 1.73
IL24 log 2 fold change [10]: 7.08
IL32 log 2 fold change [10]: 1.56
IL33 log 2 fold change [10]: 4.82
IRF1 log 2 fold change [10]: 1.34
IRF7 log 2 fold change [10]: 2.53
JUN log 2 fold change [10]: 3.16
NFKB2 log 2 fold change [10]: 1.69
RELB log 2 fold change [10]: 2.51
XAF1 log 2 fold change [10]: 4.41
